Results taken from ChEMBL document CHEMBL4477209, “Indole-2-carboxamide-based MmpL3 Inhibitors Show Exceptional Antitubercular Activity in an Animal Model of Tuberculosis Infection” (J Med Chem, 2016).
≈ marks a conversion by molar mass, not a printed value. Calls of active or inactive are those of the source. The rule behind the calls is not given here.

Columns and labels:
[1] = target: T1, Nuclear receptor subfamily 1 group I member 3 (Homo sapiens, UniProt Q14994); test: Transactivation of CAR (unknown origin) assessed as upregulation of CYP2B6; format: ADME
T1 sequence (Q14994 whole entry): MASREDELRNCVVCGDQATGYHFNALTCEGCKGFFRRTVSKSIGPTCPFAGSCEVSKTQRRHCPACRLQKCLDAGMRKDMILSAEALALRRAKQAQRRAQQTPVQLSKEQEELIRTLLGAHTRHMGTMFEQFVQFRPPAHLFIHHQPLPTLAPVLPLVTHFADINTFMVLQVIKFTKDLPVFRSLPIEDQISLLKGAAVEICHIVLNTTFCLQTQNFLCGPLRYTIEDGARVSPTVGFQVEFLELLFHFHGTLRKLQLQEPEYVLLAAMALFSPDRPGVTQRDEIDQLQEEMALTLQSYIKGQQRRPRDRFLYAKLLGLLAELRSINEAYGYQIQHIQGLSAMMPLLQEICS
How it was run: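 Nuclear receptor reporter-gene induction assay, with reporters coupled to PXR, CAR or AhR. Compound was tested at 0.1–1, 3 and 8 μg/mL. Positive controls were rifampin for PXR, CITCO for CAR and 3-methylcholanthrene for AhR.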

[2] = Mutagenicity in Salmonella typhimurium TA98 assessed as increase in ratio of revertant colonies in presence of S9 liver fraction relative to control; format: toxicity, subcellular; conditions: salmonella enterica subsp. enterica serovar typhimurium
[3] = Oral bioavailability in BALB/c mouse at 10 mg/kg administered for 30 to 120 mins followed by Mycobacterium tuberculosis H37Rv addition to compound treated serum incubated for 7 days by alamar blue reagent based serum inhibition titration assay; format: ADME, organism-based; conditions: in vivo
How it was run: (§1)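 Six-week-old female BALB/c mice (20 g) given one oral dose as suspension in 0.5% CMC in water; isoniazid 10 mg/kg as positive control, vehicle as negative. Serum collected at 30, 60 and 120 min, pooled from three mice per time point, 2-fold serially diluted. 10^4 CFU H37Rv added per well, 7 days at 37 °C. alamarBlue added for 16−18 h, fluorescence read at Ex544/Em590 and plotted against serum titration.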

[4] = tested on: Mycobacterium tuberculosis H37Rv; test: Inhibition of MmpL3 in clinical isolates of drug sensitive Mycobacterium tuberculosis H37Rv after 7 to 14 days by alamar blue assay
[5] = tested on: Mycobacterium tuberculosis; test: Antimycobacterial activity against Mycobacterium tuberculosis H37Rv grown on serum isolated from 10 mg/kg, po treated BALB/c mouse for 30 to 120 mins assessed as reduction in bacterial growth followed by bacterial addition incubated for 7 days by alamar blue reagent based serum inhibition titration assay; format: functional, organism-based; how it was run: as §1

## Clc1ccc(-c2nc3sccn3c2/C=N/OCc2ccc(Cl)c(Cl)c2)cc1
[1]
  Activity: Active

## Nc1ccc2cc3ccccc3cc2c1 [2-AMINOANTHRACENE]
[2]
  fold change (FC): 173

## NNC(=O)c1ccncc1 [ISONIAZID]
[3]
  Drug uptake: Active
[4]
  MIC90: 0.29 µM (≈ 0.0398 µg/mL)
[5]
  Activity: Active
